Activity calls are given as the source filed them. The calls are words filed in the database; no cut-off is given here.
Assays:
Format in all cases: functional, organism-based
Mus musculus [1] = assay: Immunostimulatory activity in rHagB-immunized BALB/c mouse assessed as potentiation of rHagB specific Th1 immune response by measuring increase in serum anti-rHagB IgG2a level at 100 ug, sc administered at 14 days interval for 3 times and measured at 2 to 6 week post rHagB immunization by ELISA
How it was run: (§1)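 Female BALB/c mice, 8-10 weeks old, six per group. Given His-tag-purified recombinant HagB (35 μg) s.c. alone or with 100 μg saponin adjuvant on days 0, 14 and 28. Serum was collected before each dose and 2 weeks post-final. Anti-rHagB IgG, IgG1 or IgG2a was measured by ELISA on rHagB-coated (1 μg/ml) plates with duplicate serial dilutions.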

Mus musculus [2] = assay: Immunostimulatory activity in rHagB-immunized BALB/c mouse assessed as potentiation of rHagB specific Th2 immune response by measuring increase in serum anti-rHagB IgG1 level at 100 ug, sc administered at 14 days interval for 3 times and measured at 6 week post rHagB immunization by ELISA; how it was run: as §1
Mus musculus [3] = assay: Immunostimulatory activity in rHagB-immunized BALB/c mouse assessed as potentiation of rHagB specific antibody response by measuring increase in serum anti-rHagB IgG level at 100 ug, sc administered at 14 days interval for 3 times and measured at 2 to 4 week post rHagB immunization by ELISA; how it was run: as §1
Mus musculus [4] = assay: Immunostimulatory activity in rHagB-immunized BALB/c mouse assessed as potentiation of rHagB specific Th2 immune response by measuring increase in serum anti-rHagB IgG1 level at 100 ug, sc administered at 14 days interval for 3 times and measured at 2 to 4 week post rHagB immunization by ELISA; how it was run: as §1
Mus musculus [5] = assay: Immunostimulatory activity in ovalbumin-immunized BALB/c mouse assessed as potentiation of OVA specific Th1 immune response by measuring increase in serum anti-OVA IgG2a level at 100 ug, sc administered at 14 days interval for 3 times and measured at 4 to 6 week post OVA immunization by ELISA
How it was run: (§2)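 Female BALB/c mice, 8-10 weeks old, six per group. Given OVA (20 μg) s.c. alone or with 100 μg saponin adjuvant on days 0, 14 and 28. Tail-vein blood was taken before each dose and 2 weeks after the last. Serum anti-OVA IgG, IgG1 or IgG2a was measured by ELISA on OVA-coated (0.1 μg/ml) plates with serial two-fold dilutions in duplicate.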

Mus musculus [6] = assay: Immunostimulatory activity in ovalbumin-immunized BALB/c mouse assessed as potentiation of OVA specific antibody response by measuring increase in serum anti-OVA IgG level at 100 ug, sc administered at 14 days interval for 3 times and measured at 4 to 6 week post OVA immunization by ELISA; how it was run: as §2
Mus musculus [7] = assay: Immunostimulatory activity in ovalbumin-immunized BALB/c mouse assessed as potentiation of OVA specific Th2 immune response by measuring increase in serum anti-OVA IgG1 level at 100 ug, sc administered at 14 days interval for 3 times and measured at 4 to 6 week post OVA immunization by ELISA; how it was run: as §2
Mus musculus [8] = assay: Immunostimulatory activity in rHagB-immunized BALB/c mouse assessed as potentiation of rHagB specific antibody response by measuring increase in serum anti-rHagB IgG level at 100 ug, sc administered at 14 days interval for 3 times and measured at 6 week post rHagB immunization by ELISA; how it was run: as §1
Mus musculus [9] = assay: Immunostimulatory activity in ovalbumin-immunized BALB/c mouse assessed as potentiation of OVA specific Th2 immune response by measuring increase in serum anti-OVA IgG1 level at 100 ug, sc administered at 14 days interval for 3 times and measured at 6 week post OVA immunization by ELISA; how it was run: as §2
Mus musculus [10] = assay: Immunostimulatory activity in ovalbumin-immunized BALB/c mouse assessed as potentiation of OVA specific Th2 immune response by measuring increase in serum anti-OVA IgG1 level at 100 ug, sc administered at 14 days interval for 3 times and measured at 4 week post OVA immunization by ELISA; how it was run: as §2

In the case of `C[C@@H]1O[C@H](O[C@H]2[C@H](OC(=O)[C@]34CCC(C)(C)C[C@H]3C3=CC[C@@H]5[C@@]6(C)CC[C@H](O[C@@H]7O[C@H](C(=O)NCCCCCCCCCCC(=O)OCc8ccccc8)[C@@H](O)[C@H](O[C@@H]8OC[C@@H](O)[C@H](O)[C@H]8O)[C@H]7O[C@@H]7O[C@H](CO)[C@H](O)[C@H](O)[C@H]7O)[C@@](C)(C=O)[C@@H]6CC[C@@]5(C)[C@]3(C)C[C@H]4O)O[C@H](C)[C@H](O)[C@@H]2O)[C@H](O)[C@H](O[C@@H]2O[C@H](CO)[C@@H](O)[C@H](O)[C@H]2O)[C@H]1O[C@H]1OC[C@H](O)[C@@H](O[C@H]2OC[C@H](O)[C@@H](O)[C@@H]2O)[C@@H]1O`, the Activity (Mus musculus [1]) is reported as “Active”, the Activity (Mus musculus [2]) is reported as “Active” and the Activity (Mus musculus [3]) is reported as “Active”. The Activity (Mus musculus [4]) was “Active”.

For `C[C@@H]1O[C@@H](O[C@H]2[C@H](O)[C@@H](C(=O)NCCCCCCCCCCC(=O)O)O[C@@H](O[C@H]3CC[C@]4(C)[C@H]5CC=C6[C@@H]7CC(C)(C)CC[C@]7(C(=O)O[C@@H]7O[C@H](C)[C@H](O)[C@H](O)[C@H]7O[C@H]7O[C@@H](C)[C@H](O[C@H]8OC[C@H](O)[C@@H](O)[C@@H]8O)[C@@H](O[C@@H]8O[C@H](CO)[C@@H](O)[C@H](O[C@@H]9OC[C@@H](O)[C@H](O)[C@H]9O)[C@H]8O)[C@H]7O)CC[C@@]6(C)[C@]5(C)CC[C@H]4[C@]3(C)C=O)[C@@H]2O[C@@H]2O[C@H](CO)[C@H](O)[C@H](O)[C@H]2O)[C@H](O)[C@H](O)[C@H]1O`, the Activity (Mus musculus [5]) was “Active”, the Activity (Mus musculus [6]) was “Active” and the Activity (Mus musculus [7]) was “Active”.

`C[C@@H]1O[C@@H](O[C@H]2[C@H](O)[C@@H](C(=O)NCCCCCCCCCCC(=O)OCc3ccccc3)O[C@@H](O[C@H]3CC[C@]4(C)[C@H]5CC=C6[C@@H]7CC(C)(C)CC[C@]7(C(=O)O[C@@H]7O[C@H](C)[C@H](O)[C@H](O)[C@H]7O[C@H]7O[C@@H](C)[C@H](O[C@H]8OC[C@H](O)[C@@H](O)[C@@H]8O)[C@@H](O[C@@H]8O[C@H](CO)[C@@H](O)[C@H](O[C@@H]9OC[C@@H](O)[C@H](O)[C@H]9O)[C@H]8O)[C@H]7O)[C@H](O)C[C@@]6(C)[C@]5(C)CC[C@H]4[C@]3(C)C=O)[C@@H]2O[C@@H]2O[C@H](CO)[C@H](O)[C@H](O)[C@H]2O)[C@H](O)[C@H](O)[C@H]1O` was tested, and the Activity (Mus musculus [1]) was “Active”, the Activity (Mus musculus [3]) was “Active” and the Activity (Mus musculus [4]) was “Active”. For the same compound, the Activity (Mus musculus [5]) was “Active”, the Activity (Mus musculus [6]) was “Active” and the Activity (Mus musculus [7]) was “Active”.

For `CCCCCCCCCCCCNC(=O)[C@H]1O[C@@H](O[C@H]2CC[C@]3(C)[C@H]4CC=C5[C@@H]6CC(C)(C)CC[C@]6(C(=O)O[C@@H]6O[C@H](C)[C@H](O)[C@H](O)[C@H]6O[C@H]6O[C@@H](C)[C@H](O[C@H]7OC[C@H](O)[C@@H](O)[C@@H]7O)[C@@H](O[C@@H]7O[C@H](CO)[C@@H](O)[C@H](O[C@@H]8OC[C@@H](O)[C@H](O)[C@H]8O)[C@H]7O)[C@H]6O)CC[C@@]5(C)[C@]4(C)CC[C@H]3[C@]2(C)C=O)[C@H](O[C@@H]2O[C@H](CO)[C@H](O)[C@H](O)[C@H]2O)[C@@H](O[C@@H]2O[C@@H](C)[C@H](O)[C@@H](O)[C@H]2O)[C@@H]1O`, the Activity (Mus musculus [5]) was “Active”, the Activity (Mus musculus [6]) was “Active” and the Activity (Mus musculus [7]) was “Active”.

For `CCCCCCCCCCCCNC(=O)[C@H]1O[C@@H](O[C@H]2CC[C@]3(C)[C@H]4CC=C5[C@@H]6CC(C)(C)CC[C@]6(C(=O)O[C@@H]6O[C@H](C)[C@H](O)[C@H](O)[C@H]6O[C@@H]6O[C@@H](C)[C@H](O[C@@H]7OC[C@@H](O)[C@H](O[C@@H]8OC[C@](O)(CO)[C@H]8O)[C@H]7O)[C@@H](O)[C@H]6O)[C@H](O)C[C@@]5(C)[C@]4(C)CC[C@H]3[C@]2(C)C=O)[C@H](O[C@@H]2O[C@H](CO)[C@H](O)[C@H](O)[C@H]2O)[C@@H](O[C@@H]2OC[C@@H](O)[C@H](O)[C@H]2O)[C@@H]1O`, the Activity (Mus musculus [1]) was “Active”, the Activity (Mus musculus [3]) was “Active” and the Activity (Mus musculus [8]) was “Active”. For the same compound, the Activity (Mus musculus [4]) was “Active”, the Activity (Mus musculus [5]) was “Active” and the Activity (Mus musculus [6]) was “Active”. The Activity (Mus musculus [7]) was “Active”.

For `C[C@@H]1O[C@H](O[C@H]2[C@H](OC(=O)[C@]34CCC(C)(C)C[C@H]3C3=CC[C@@H]5[C@@]6(C)CC[C@H](O[C@@H]7O[C@H](C(=O)NCCCCCCCCCCC(=O)O)[C@@H](O)[C@H](O[C@@H]8OC[C@@H](O)[C@H](O)[C@H]8O)[C@H]7O[C@@H]7O[C@H](CO)[C@H](O)[C@H](O)[C@H]7O)[C@@](C)(C=O)[C@@H]6CC[C@@]5(C)[C@]3(C)C[C@H]4O)O[C@H](C)[C@H](O)[C@@H]2O)[C@H](O)[C@H](O[C@@H]2O[C@H](CO)[C@@H](O)[C@H](O)[C@H]2O)[C@H]1O[C@H]1OC[C@H](O)[C@@H](O[C@H]2OC[C@H](O)[C@@H](O)[C@@H]2O)[C@@H]1O`, the Activity (Mus musculus [1]) was “Active”, the Activity (Mus musculus [2]) was “Active” and the Activity (Mus musculus [3]) was “Active”. The Activity (Mus musculus [4]) was “Active”.

With `C[C@@H]1O[C@@H](O[C@H]2[C@H](O)[C@@H](C(=O)NCCCCCCCCCCC(=O)OCc3ccccc3)O[C@@H](O[C@H]3CC[C@]4(C)[C@H]5CC=C6[C@@H]7CC(C)(C)CC[C@]7(C(=O)O[C@@H]7O[C@H](C)[C@H](O)[C@H](O)[C@H]7O[C@H]7O[C@@H](C)[C@H](O[C@H]8OC[C@H](O)[C@@H](O)[C@@H]8O)[C@@H](O[C@@H]8O[C@H](CO)[C@@H](O)[C@H](O[C@@H]9OC[C@@H](O)[C@H](O)[C@H]9O)[C@H]8O)[C@H]7O)CC[C@@]6(C)[C@]5(C)CC[C@H]4[C@]3(C)C=O)[C@@H]2O[C@@H]2O[C@H](CO)[C@H](O)[C@H](O)[C@H]2O)[C@H](O)[C@H](O)[C@H]1O` the Activity (Mus musculus [5]) was “Active”, the Activity (Mus musculus [6]) was “Active” and the Activity (Mus musculus [7]) was “Active”.

`C[C@@H]1O[C@@H](O[C@H]2[C@H](O)[C@@H](C(=O)NCCCCCCCCCCC(=O)O)O[C@@H](O[C@H]3CC[C@]4(C)[C@H]5CC=C6[C@@H]7CC(C)(C)CC[C@]7(C(=O)O[C@@H]7O[C@H](C)[C@H](O)[C@H](O)[C@H]7O[C@H]7O[C@@H](C)[C@H](O[C@H]8OC[C@H](O)[C@@H](O)[C@@H]8O)[C@@H](O[C@@H]8O[C@H](CO)[C@@H](O)[C@H](O[C@@H]9OC[C@@H](O)[C@H](O)[C@H]9O)[C@H]8O)[C@H]7O)[C@H](O)C[C@@]6(C)[C@]5(C)CC[C@H]4[C@]3(C)C=O)[C@@H]2O[C@@H]2O[C@H](CO)[C@H](O)[C@H](O)[C@H]2O)[C@H](O)[C@H](O)[C@H]1O` was tested, and the Activity (Mus musculus [9]) was “inactive”, the Activity (Mus musculus [1]) was “Active” and the Activity (Mus musculus [3]) was “Active”. The Activity (Mus musculus [10]) was “Active”, the Activity (Mus musculus [4]) was “Active” and the Activity (Mus musculus [6]) was “Active”.

— ChEMBL document CHEMBL4602693, “Structural Effect on Adjuvanticity of Saponins” (J Med Chem, 2020)
